Laboratory results published in ChEMBL document CHEMBL1136958, “Design and optimization of renin inhibitors: Orally bioavailable alkyl amines” (Bioorg Med Chem Lett, 2009).

Legend:
Renin [1] = molecular target: T1, Renin (Homo sapiens, UniProt P00797); assay: Inhibition of human recombinant renin
T1 sequence (P00797 whole entry): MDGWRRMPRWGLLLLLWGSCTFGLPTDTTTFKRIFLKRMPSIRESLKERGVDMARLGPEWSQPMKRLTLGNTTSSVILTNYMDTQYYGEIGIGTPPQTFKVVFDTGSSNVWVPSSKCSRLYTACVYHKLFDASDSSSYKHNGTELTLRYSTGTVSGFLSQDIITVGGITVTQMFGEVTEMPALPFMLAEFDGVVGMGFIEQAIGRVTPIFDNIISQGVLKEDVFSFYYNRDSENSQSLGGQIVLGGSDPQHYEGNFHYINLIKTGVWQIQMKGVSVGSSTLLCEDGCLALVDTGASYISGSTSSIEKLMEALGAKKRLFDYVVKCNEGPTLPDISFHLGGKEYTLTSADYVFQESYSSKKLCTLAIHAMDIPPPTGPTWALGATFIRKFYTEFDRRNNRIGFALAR

Renin [2] = molecular target: T1, Renin; assay: Inhibition of human recombinant renin in presence of human plasma by competitive radioimmunoassay; type: cell-free
in vivo = conditions: rat, po
[3] = Cmax in rat at 10 mg/kg, po and 2 mg/kg, iv; type: ADME, organism-based; conditions: in vivo
Method in brief: (§1)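 Rats dosed with the fumarate salt at 10 mg/kg by oral route and 2 mg/kg intravenously. Plasma concentrations measured over time, and PK parameters derived from them.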

[4] = Tmax in rat at 10 mg/kg, po and 2 mg/kg, iv; type: ADME, organism-based; conditions: in vivo; method in brief: as §1
[5] = AUC (infinity) in rat at 10 mg/kg, po and 2 mg/kg, iv; type: ADME, organism-based; conditions: plasma; method in brief: as §1
[6] = Clearance in rat at 2 mg/kg, iv; type: ADME, organism-based; parameters: dose 2 mg/kg, route intravenous; conditions: in vivo; method in brief: as §1
[7] = Oral bioavailability in rat at 10 mg/kg; type: ADME, organism-based; conditions: in vivo; method in brief: as §1
[8] = Solubility in water; type: physicochemical
[9] = molecular target: Voltage-gated inwardly rectifying potassium channel KCNH2 (Homo sapiens, UniProt Q12809); assay: Inhibition of human ERG by patch clamp assay
Chain of Voltage-gated inwardly rectifying potassium channel KCNH2 (Q12809 whole entry): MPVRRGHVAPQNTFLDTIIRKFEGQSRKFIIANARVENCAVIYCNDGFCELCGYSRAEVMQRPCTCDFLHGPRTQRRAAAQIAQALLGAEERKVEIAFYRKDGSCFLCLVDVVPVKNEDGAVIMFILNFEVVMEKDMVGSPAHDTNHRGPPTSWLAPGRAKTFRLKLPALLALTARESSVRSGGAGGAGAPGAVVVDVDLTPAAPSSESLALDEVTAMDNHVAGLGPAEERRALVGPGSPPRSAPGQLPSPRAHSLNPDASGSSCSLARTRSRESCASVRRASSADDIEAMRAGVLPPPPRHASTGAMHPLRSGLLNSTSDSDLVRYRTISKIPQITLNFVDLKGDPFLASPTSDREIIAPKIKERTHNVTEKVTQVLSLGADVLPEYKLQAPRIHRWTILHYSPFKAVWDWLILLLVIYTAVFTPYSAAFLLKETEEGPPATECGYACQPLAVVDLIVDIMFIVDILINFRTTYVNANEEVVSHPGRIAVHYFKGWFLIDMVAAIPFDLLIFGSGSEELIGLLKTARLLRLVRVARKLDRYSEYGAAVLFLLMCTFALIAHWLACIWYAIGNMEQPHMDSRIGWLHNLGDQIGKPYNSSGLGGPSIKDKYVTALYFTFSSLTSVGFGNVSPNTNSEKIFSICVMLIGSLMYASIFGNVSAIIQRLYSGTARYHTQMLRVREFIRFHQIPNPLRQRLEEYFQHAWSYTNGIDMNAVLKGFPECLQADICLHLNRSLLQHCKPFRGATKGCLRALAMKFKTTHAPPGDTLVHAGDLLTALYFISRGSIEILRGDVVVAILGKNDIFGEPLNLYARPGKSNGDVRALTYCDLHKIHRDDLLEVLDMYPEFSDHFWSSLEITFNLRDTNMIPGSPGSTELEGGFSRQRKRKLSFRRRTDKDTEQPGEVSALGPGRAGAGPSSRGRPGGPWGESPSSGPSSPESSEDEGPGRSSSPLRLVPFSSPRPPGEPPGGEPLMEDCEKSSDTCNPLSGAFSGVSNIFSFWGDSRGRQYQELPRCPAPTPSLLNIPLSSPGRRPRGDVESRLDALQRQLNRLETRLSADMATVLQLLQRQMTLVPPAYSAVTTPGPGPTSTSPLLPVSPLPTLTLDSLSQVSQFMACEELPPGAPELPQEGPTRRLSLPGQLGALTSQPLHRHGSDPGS

[10] = Oral bioavailability in dog; type: ADME, organism-based, Canis lupus familiaris; conditions: in vivo
[11] = Terminal half life in dog; type: ADME, organism-based, Canis lupus familiaris; conditions: in vivo, read-out: beta t1/2 (converted)
Macaca fascicularis [12] = species: Macaca fascicularis; assay: Terminal half life in cynomolgus monkey; conditions: in vivo, read-out: beta t1/2 (converted)
Macaca fascicularis [13] = assay: Oral bioavailability in cynomolgus monkey; conditions: in vivo
[14] = Volume of distribution at steady state in rat at 10 mg/kg, po and 2 mg/kg, iv; type: ADME, organism-based; conditions: in vivo, read-out: Vdss

| IC50 (Renin [1]) [nM] | IC50 (Renin [2]) [nM] | Structure (SMILES) | further results |
| --- | --- | --- | --- |
| 11 | 84 | CCOCCCO[C@@H](c1cccc(F)c1)[C@@H]1CCCN(C(=O)N[C@H](CNC)CC2CCCCC2)C1 | – |
| 7 | 389 | CNC[C@H](CC1CCCCC1)NC(=O)N1CCC[C@@H]([C@@](O)(CCCCOC)c2cccc(C(F)(F)F)c2)C1 | – |
| 3 | 47 | CNC[C@H](CC1CCCCC1)NC(=O)N1CCC[C@@H]([C@@](O)(CCCCOC)c2cccc(F)c2)C1 | – |
| 5.5 | 190 | CCOCCCO[C@@H](c1cccc(Cl)c1)[C@@H]1CCCN(C(=O)N[C@H](CN)CC2CCCCC2)C1 | – |
| 0.13 | 12 | CNC[C@H](CC1CCCCC1)NC(=O)N1CCC[C@@H]([C@@](O)(CCCCOC)c2cccc(Br)c2)C1 | – |
| 3.5 | 67 | CNC[C@H](CC1CCCCC1)NC(=O)N1CCC[C@@H]([C@@](O)(CCCCOC)c2cc(C)ccc2F)C1 | – |
| – | 13 | CNC[C@H](CC1CCCCC1)NC(=O)N1CCC[C@@H]([C@@](O)(CCCCOC)c2cccc(Cl)c2)C1 | – |
| 69 | – | CNC[C@H](CC1CCCCC1)NC(=O)N1CCC[C@@H]([C@@](O)(CCCCOC)c2cccc(OC(F)(F)F)c2)C1 | – |
| 7 | 151 | CNC[C@H](CC1CCCCC1)NC(=O)N1CCC[C@@H]([C@@](O)(CCCCOC)c2ccccc2Cl)C1 | – |
| 4 | 61 | CNC[C@H](CC1CCCCC1)NC(=O)N1CCC[C@@H]([C@@](O)(CCCCOC)c2ccccc2F)C1 | – |
| 55 | – | CCOCCCO[C@@H](c1ccccc1)[C@@H]1CCCN(C(=O)N[C@H](CN)CC2CCCCC2)C1 | – |

The next lines start with the compound.

| Structure (SMILES) | IC50 (Renin [1]) [nM] | IC50 (Renin [2]) [nM] | further results |
| --- | --- | --- | --- |
| COCCCO[C@@H](c1ccccc1)[C@@H]1CCCN(C(=O)N[C@H](CN)CC2CCCCC2)C1 | 308 | – | – |
| COCCCOc1cc(C[C@@H](C[C@H](N)[C@@H](O)C[C@H](C(=O)NCC(C)(C)C(N)=O)C(C)C)C(C)C)ccc1OC | – | – | bioavailability (in vivo): 2.4% |
| CNC[C@H](CC1CCCCC1)NC(=O)N1CCC[C@@H]([C@@](O)(CCCCOC)c2cccc(Cl)c2F)C1 | 0.1 | 27 | – |
| CNC[C@H](CC1CCCCC1)NC(=O)N1CCC[C@@H]([C@@H](OCCCOC)c2cccc(Cl)c2F)C1 | 39 | 369 | – |
| CNC[C@H](CC1CCCCC1)NC(=O)N1CCC[C@@H]([C@@](O)(CCCCOC)c2cccc(Cl)c2)C1.O=C(O)/C=C/C(=O)O | – | – | Cmax [3]: 73 ng/mL; Tmax [4]: 3.3 h; AUC(0-inf) [5]: 530 ng·h/mL; clearance [6]: 33 mL/min/kg; bioavailability [7]: 12.9%; solubility [8]: > 1000 µg/mL; IC50 [9]: > 30000 nM; bioavailability [10]: 38%; half-life [11]: 16 h; half-life (Macaca fascicularis [12]): 16 h; bioavailability (Macaca fascicularis [13]): 17% |
| CCOCCCO[C@@H](c1ccccc1)[C@@H]1CCCN(C(=O)N[C@H](CNC)CC2CCCCC2)C1.O=C(O)/C=C/C(=O)O | – | – | Cmax [3]: 91 ng/mL; Tmax [4]: 3 h; AUC(0-inf) [5]: 882 ng·h/mL; clearance [6]: 59 mL/min/kg; Vd [14]: 22 L/kg; bioavailability [7]: 35.8% |
| CNC[C@H](CC1CCCCC1)NC(=O)N1CCC[C@@H]([C@@H](OCCCO)c2cccc(Cl)c2)C1 | 764 | – | – |
| CCNC[C@H](CC1CCCCC1)NC(=O)N1CCC[C@@H]([C@@](O)(CCCCOC)c2cccc(Cl)c2)C1 | 6 | 154 | – |
| CNC[C@H](CC1CCCCC1)NC(=O)N1CCC[C@@H]([C@@H](OCCCOC)c2cccc(Cl)c2Cl)C1 | 609 | – | – |
| COCCCC[C@@](O)(c1cccc(Cl)c1)[C@@H]1CCCN(C(=O)N[C@H](CNCC(F)(F)F)CC2CCCCC2)C1 | 46 | 1400 | – |
